NR3A LBD binder = modulates the human NR3A ligand-binding domain | NR3A LBD differential scanning fluorimetry, Tm shift; 0% = protein alone, 100% = glycine-bound protein | Tm shift relative to glycine control, % at 25 µM | 340,000 compounds, 2.5% hits | AID 1259313;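 active = melting temperature shift of at least 10% of the positive control shift, at one fixed dose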
XBP1 UPR activ = adaptive UPR (XBP1) activation. CHO-XBP1 luciferase reporter, IRE1-XBP1 UPR activation, luminescence; percent of tunicamycin response, DMSO as zero. activation, % at 20 µM. 330,000 compounds, 0.33% hits. AID 463104;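 active = versus positive control, 20 µM dose yields 30% or more activation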;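 note: 100% = tunicamycin at 10 µg/mL and 0% = DMSO only wells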
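assay system = CHO-XBP1 luciferase reporter cells | amount = 1000 cells/well | buffer or medium = F12 plus 10% FBS | compound dosing = single point, 20 µM final compound, 1% DMSO | incubation = 16-18 h cell attachment at 37 °C, then 6 h compound exposure | detection = Steady-Glo luminescence read | controls = tunicamycin 10 µg/mL and vehicle-only wells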
CHOP inh = CHOP inhibition in unfolded protein response; CHO-K1 CHOP-promoter luciferase, tunicamycin-induced, 15-18 h; inhibition, % at 10 µM; 220,000 compounds, 3.8% hits;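 active = compounds that reduced the stress-induced luciferase reporter signal by more than about 70% of percent inhibition, limit read from the data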;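 note: 0% = tunicamycin plus vehicle and 100% = wells without tunicamycin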
CHOP UPR activ = activators of apoptotic arm of unfolded protein response (CHOP); CHO-CHOP luciferase reporter, UPR activation, luminescence; percent of tunicamycin response over DMSO baseline; activation, % at 10 µM; 330,000 compounds, 0.34% hits;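 active = at 10 µM dose, activation of 40% or more, normalized to positive control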;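 note: 100% = tunicamycin at 10 µg/mL and 0% = DMSO alone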
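Test system: CHO CHOP reporter cells. Input: 500 CHO-CHOP cells per well. Medium: F12 with 10% FBS. Technique: luciferase luminescence. Measure: percent activation relative to tunicamycin control. Dosing: 10 µM compound, 0.5% DMSO. Timing: 16-18 h cell attachment, then 6 h compound exposure, 37 °C.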
aDG glyco up = alpha-DG glycosylation activation | Pro5-aDG cells, alpha-DG glycosylation AlphaScreen (IIH6); 0% Pro5, 100% B10-LARGE cell signal | activation, % at 10 µM | 360,000 compounds, 0.22% hits;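 active = activation of at least 8% versus controls, or a plate z-score of at least 8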;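 note: Pro5 are CHO cells carrying HIG-tagged alpha-DG that lacks glycosylation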
MPTP inh = blocks calcium-induced mitochondrial swelling. 360,000 compounds, 1.4% hits. isolated mouse mitochondria, Ca2+ swelling absorbance, 30 min. inhibition, % at 10 µM;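 active = inhibition of 50% or more, scaled per plate between neutral and stimulator controls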;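 note: 0% = DMSO wells given calcium and 100% = 1 mM EGTA wells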
* = called active by the depositor; . = no result shown. Compounds with a hit are over-represented: about 5.6% of the library has one in this group of screens.

SMILES	NR3A LBD binder	XBP1 UPR activ	CHOP inh	CHOP UPR activ	aDG glyco up	MPTP inh
CSC1CCCCC1(O)CSc1nc2c(cc1C#N)CCCC2 (stereo not given)	4.3	1.6	85.2*	1.5	0.0	-0.3
O=C(N/N=C/c1ccccc1Br)C1CC1	-1.2	0.5	12.5	5.4	-0.3	0.1
CC(C)(C)c1ccc(-c2noc(CCC(=O)NCc3ccco3)n2)cc1	2.6	-2.8	85.3*	-7.2	0.8	1.3
O=C(Nc1ccc2c(c1)OCO2)c1cc(-c2cccc(O)c2)on1	3.5	-0.6	.	8.9	-0.1	0.2
CN1CCN(S(=O)(=O)c2cccc(C(=O)Nc3cccc([N+](=O)[O-])c3)c2)CC1	16.9*	-1.7	.	-0.1	0.0	3.5
COc1ccc(NC(=O)c2ccc(-c3ccc(OC)cc3)s2)cc1	22.3*	2.2	-24.6	5.5	-0.2	-3.8
CC1CCN(C(=O)CSc2nnc(-c3ccccc3F)o2)CC1	-2.4	2.3	.	2.6	0.0	0.4
COc1cccc(/C=N/Nc2ncnc3scc(-c4ccccc4)c23)c1O	-6.8	8.6	74.7*	9.9	1.4	18.7
Cc1ccc(C)c(NC(=O)Cn2cnc3c(oc4ccccc43)c2=O)c1	-1.9	-2.4	72.0*	0.1	0.3	0.9
Cc1cc2c(N=NC(=O)C3CC3c3ccccc3)c(O)[nH]c2cc1Br (stereo not given)	-5.8	-2.6	70.5*	0.0	0.1	11.1
Cc1cccc(C)c1OC(=O)C(c1ccccc1)c1ccccc1	-1.4	0.9	26.6	-3.1	0.1	0.8
COCCNC(=O)C1CCCN(C(=O)c2cc(-c3ccccc3)cs2)CC1 (stereo not given)	.	.	.	.	0.2	-0.4
C=CCn1c(-c2cc(-c3ccc(C)cc3)nc3ccccc23)n[nH]c1=S	-21.8	5.9	70.4*	2.0	-0.6	-1.9
Cc1cccc(C)c1-n1nnnc1C1(C)CCC(=O)N1Cc1cccc(C(F)(F)F)c1 (stereo not given)	.	.	.	.	0.2	-1.0
Cc1ccc(S(=O)(=O)N(C)C)cc1NC(=O)c1cc(=O)c2ccccc2o1	-1.2	5.0	.	0.2	-0.2	-2.8
COc1ccc(S(=O)(=O)NCC2CCCN(Cc3cn(C)nc3C)C2)cc1 (stereo not given)	0.7	-3.6	.	-3.1	-0.3	-2.4
CC(C)N(C(=O)CSc1ccc(S(=O)(=O)N2CCCCC2)cn1)c1ccccc1	1.5	-2.1	.	0.8	0.0	-1.4
C=CCNc1nc2c(c(=O)[nH]c(=O)n2C)n1CCCc1ccccc1	-3.3	-2.6	.	-0.9	-0.1	1.0
Cc1cc(C)cc(NC(=O)Nc2ccc(NC(=O)c3ccccc3O)cc2)c1	24.9*	-3.6	.	1.5	1.2	0.8
CCCC(=O)Nc1ccc(Br)cn1	0.0	0.1	1.4	2.2	-0.1	-0.5
CCCCCn1c(=O)[nH]c2cc(C(=O)N3CCN(Cc4ccc5c(c4)OCO5)CC3)ccc2c1=O	3.0	-2.4	81.6*	5.7	3.3	16.7
COc1ccc(C(=O)NC2CCCCCC2)cc1OC1CCN(C(C)=O)CC1	-0.7	-0.6	.	-0.6	-0.1	-0.8
CNc1ccc(/C=C(\CCC(=O)O)c2nc3ccccc3s2)cc1[N+](=O)[O-]	24.5*	-1.6	28.6	-1.0	0.1	0.9
Cc1ccc(-c2cc(-c3ccccc3)no2)c(O)c1	5.4	.	66.6	.	0.7	34.9
O=C(COc1cccc(Cl)c1)Nc1ccc2c(c1)CCC2	4.5	-0.1	59.5	3.3	-0.2	6.8
SMILES	NR3A LBD binder	XBP1 UPR activ	CHOP inh	CHOP UPR activ	aDG glyco up	MPTP inh
O=C(Oc1ccc(-c2csnn2)cc1)c1cccs1	29.1*	3.0	2.1	-0.5	-0.1	2.1
CCSC1=N/C(=C\c2ccc(C)s2)C(=O)S1	13.4*	-0.1	59.5	-0.9	-0.1	1.5
Cc1cccnc1NC(=O)c1ccc(C(=O)c2ccccc2)cc1	0.3	-0.3	.	0.1	-0.4	-0.3
Cn1cc(Cl)c(C(=O)Nc2cccc(Cl)c2Cl)n1	-0.1	1.2	75.2*	5.1	0.1	0.7
O=C(N/N=C/c1cccc2ccccc12)c1cccnc1	-5.7	-2.6	.	1.3	-0.1	0.6
Cc1ccc(Nc2ncnc(Cl)c2N)cc1	12.6*	.	.	.	0.0	-1.9
Cc1ccc(C2=NCCn3nc4cc([N+](=O)[O-])ccc4c32)cc1	-2.1	0.4	.	0.9	-0.1	-1.1
O=C(CN(C1CCCCC1)C1CCCCC1)N1CCc2ccccc2C1	1.7	-1.1	87.1*	-0.6	1.1	1.4
COc1ccc(/C=C/C(=O)Nc2nnc(C(C)C)s2)cc1OC	2.0	-2.9	59.1	3.8	-0.1	3.4
CC(=O)c1cccc(NC(=S)NCc2ccccc2)c1	1.4	-4.8	.	4.0	-0.1	0.2
CC(C)n1nc(C(=O)OCC(=O)c2c[nH]c3ccccc23)c2ccccc2c1=O	7.4	4.3	80.5*	1.0	-0.2	3.0
O=c1cc(N2CCCCC2)c(-c2ccccc2)nn1Cc1c(Cl)cccc1Cl	-0.6	-2.1	5.1	0.5	-0.6	3.2
CCOC(=O)C(C)NC(=O)CCc1nnc2ccc(N3CCC(C)CC3)nn12 (stereo not given)	2.8	-4.6	.	-0.2	0.0	-0.8
C[C@H](CO)N1C[C@H](C)[C@@H](CN(C)S(C)(=O)=O)Oc2ccc(NC(=O)c3ccncc3)cc2C1=O	-2.7	-2.1	.	-1.5	0.1	-2.1
O=C(CSc1nc2ccccc2[nH]1)N1CCN(c2ccc(F)cc2)CC1	2.4	-2.2	32.3	-1.7	-0.1	-0.4
COc1cc(/C=C/C(=O)c2ccc(NS(=O)(=O)c3ccc(C)cc3)cc2)cc(OC)c1O	11.2*	.	-198.4	.	0.2	2.4
CN/N=C/c1ccc(C#N)cc1	-17.1	1.3	2.4	-0.5	-0.3	0.8
S=C(NC1CCCCC1)N1CCc2ccccc2C1	11.1*	-1.8	26.7	0.0	0.7	1.7
COc1ccc(S(=O)(=O)N2CCC(c3cc(-c4cccc5ccccc45)n[nH]3)CC2)cc1	-1.5	2.5	83.9*	2.4	3.4	7.1
CCOC(=O)c1cc2cc(OCc3ccccc3)ccc2nc1C	1.2	5.4	.	0.4	0.2	1.4

Compound activity as filed in PubChem.
